Experimental data taken from ChEMBL document CHEMBL4699667, “Discovery of the Potent, Selective, Orally Available CXCR7 Antagonist ACT-1004-1239” (J Med Chem, 2020).
Values after ≈ are worked out from the molar mass of the structure shown.

Assays:
[1] = physchem; conditions: octanol/water, pH 7.4
[2] = physchem
[3] = Aqueous solubility at pH 7; type: physicochemical
[4] = Solubility in FaSSIF-V1 medium; type: physicochemical
[5] = Solubility in FeSSIF-V1 medium; type: physicochemical
[6] = Tmax in Wistar rat at 10 mg/kg, po after 24 hrs by LC-MS-MS analysis; type: ADME, organism-based; conditions: in vivo
Outline: (§1)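 Rats received a single oral dose of 10 mg/kg (n = 3). Parameters are averages and Tmax is the median. Plasma was sampled at 8 h post-dose, among other times. Bioavailability is referenced to the 1 mg/kg iv dose (n = 2).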

[7] = Volume of distribution at steady state in beagle dog at 1 mg/kg, iv after 24 hrs by LC-MS-MS analysis; type: ADME, organism-based, Canis lupus familiaris; conditions: in vivo, read-out: Vdss
Outline: (§2)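 Single intravenous dose of 1 mg/kg in rat and in dog, with n = 2 animals per species. Parameters are reported as averages. Blood clearance is plasma clearance corrected for blood/plasma partitioning and expressed as a fraction of liver blood flow.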

[8] = Oral bioavailability in Wistar rat at 10 mg/kg after 24 hrs by LC-MS-MS analysis; type: ADME, organism-based; conditions: in vivo
Outline: as §1

[9] = Volume of distribution at steady state in Wistar rat at 1 mg/kg, iv after 24 hrs by LC-MS-MS analysis; type: ADME, organism-based; conditions: in vivo, read-out: Vdss
Outline: as §2

[10] = Plasma concentration in beagle dog at 1 mg/kg, po after 8 hrs by LC-MS-MS analysis; type: ADME, organism-based, Canis lupus familiaris
Outline: (§3)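 Dogs received a single oral dose of 1 mg/kg (n = 2). Parameters are averages and Tmax is the median. Plasma was sampled at 8 h post-dose, among other times. Bioavailability is referenced to the 1 mg/kg iv dose (n = 2).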

[11] = AUC (0 to infinity) in Wistar rat at 1 mg/kg, iv after 24 hrs by LC-MS-MS analysis; type: ADME, organism-based; parameters: route intravenous, dose 1 mg/kg, time 24 hrs; conditions: in vivo
Outline: as §2

[12] = AUC (0 to last) in Wistar rat at 10 mg/kg, po after 24 hrs by LC-MS-MS analysis; type: ADME, organism-based; parameters: route oral, dose 10 mg/kg, time 24 hrs; conditions: in vivo
Outline: as §1

[13] = Tmax in beagle dog at 1 mg/kg, po after 24 hrs by LC-MS-MS analysis; type: ADME, organism-based, Canis lupus familiaris; conditions: in vivo
Outline: as §3

[14] = Oral bioavailability in beagle dog at 1 mg/kg after 24 hrs by LC-MS-MS analysis; type: ADME, organism-based, Canis lupus familiaris; conditions: in vivo
Outline: as §3

[15] = Cmax in Wistar rat at 10 mg/kg, po after 24 hrs by LC-MS-MS analysis; type: ADME, organism-based; parameters: route oral, time 24 hrs, dose 10 mg/kg; conditions: in vivo
Outline: as §1

[16] = Cmax in beagle dog at 1 mg/kg, po after 24 hrs by LC-MS-MS analysis; type: ADME, organism-based, Canis lupus familiaris; parameters: route oral, dose 1 mg/kg, time 24 hrs; conditions: in vivo
Outline: as §3

[17] = Plasma concentration in Wistar rat at 10 mg/kg, po after 8 hrs by LC-MS-MS analysis; type: ADME, organism-based
Outline: as §1

[18] = AUC (0 to infinity) in beagle dog at 1 mg/kg, iv after 24 hrs by LC-MS-MS analysis; type: ADME, organism-based, Canis lupus familiaris; parameters: route intravenous, dose 1 mg/kg, time 24 hrs; conditions: in vivo
Outline: as §2

[19] = AUC (0 to last) in beagle dog at 1 mg/kg, po after 24 hrs by LC-MS-MS analysis; type: ADME, organism-based, Canis lupus familiaris; parameters: route oral, time 24 hrs, dose 1 mg/kg; conditions: in vivo
Outline: as §3

[20] = Cmax in DBA/1 mouse plasma at 100 mg/kg, po administered as single dose measured after 0.5 hrs; type: ADME, organism-based; parameters: route oral, dose 100 mg/kg, time 0.5 hrs
Outline: (§4)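 Naive male DBA/1 mice received one oral dose within the 1–100 mg/kg range, alongside a vehicle group. Compound plasma concentration was measured at 0.5, 6 or 24 h post-dose, with n = 3–5 per dose group. Values are mean + SEM, and the limit of quantification was 1.52 ng/mL.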

[21] = Plasma concentration in DBA/1 mouse plasma at 100 mg/kg, po administered as single dose measured after 24 hrs; type: ADME, organism-based
Outline: as §4

[22] = Tmax in DBA/1 mouse at 1 to 100 mg/kg, po administered as single dose measured after 0.5 to 24 hrs; type: ADME, organism-based; conditions: in vivo, dose 1-100 mg/kg, time 0.5-24 hrs
Outline: as §4

[23] = Drug level in plasma of DBA/1 mouse at 1 to 100 mg/kg, po administered as single dose measured after 0.5 to 24 hrs; type: ADME, organism-based; conditions: in vivo, dose 1-100 mg/kg, time 0.5-24 hrs
Outline: as §4

[24] = Plasma concentration in DBA/1 mouse plasma at 30 mg/kg, po administered as single dose measured after 24 hrs; type: ADME, organism-based
Outline: as §4

[25] = Cmax in DBA/1 mouse plasma at 1 mg/kg, po administered as single dose measured after 0.5 hrs; type: ADME, organism-based; parameters: route oral, time 0.5 hrs, dose 1 mg/kg
Outline: as §4

Structure (SMILES)	logD [1]	pKa [2]	further results
O=C(N[C@H]1CCN(CC2(F)CC2)C[C@@H]1C(=O)NC1(c2ncccn2)CC1)c1cc(-c2ccc(F)cc2F)on1	2.7	6.2	
O=C(N[C@H]1CCN(C2CCCCC2)C[C@@H]1C(=O)NC1(c2ncccn2)CC1)c1cc(-c2ccc(F)cc2F)on1	2.9		
C[C@@H](NC(=O)[C@H]1CN(C2CCCCC2)CC[C@@H]1NC(=O)c1cc(-c2ccc(F)cc2F)on1)c1ccccc1	> 4.1		
CN(C)C(=O)[C@H]1CN(C2CCCCC2)CC[C@@H]1NC(=O)c1cc(-c2ccc(F)cc2F)on1 (racemic)			solubility [3]: 192 µg/mL (≈ 417 µM); solubility [4]: 569 µg/mL (≈ 1240 µM); solubility [5]: 652 µg/mL (≈ 1420 µM)
CC(=O)N1CC[C@H](NC(=O)c2cc(-c3ccc(F)cc3F)on2)[C@@H](C(=O)NC2(c3ncccn3)CC2)C1	1.6	< 2	
O=C(N[C@H]1CCNC[C@@H]1C(=O)NC1(c2ncccn2)CC1)c1cc(-c2ccc(F)cc2F)on1	0.6	8.1	
O=C(NC1CCN(C2CCCCC2)CC1)c1noc(-c2ccc(F)cc2F)n1	1.6		
Cl.O=C(N[C@H]1CCN(CC2CC2)C[C@@H]1C(=O)NC1(c2ncccn2)CC1)c1cc(-c2ccc(F)cc2F)on1			Tmax [6]: 30 min; Vd [7]: 1.6 L/kg; bioavailability [8]: 35%; Vd [9]: 3.6 L/kg; concentration at 8 h [10]: 185 ng/mL; AUC [11]: 238 ng·h/mL; AUClast [12]: 827 ng·h/mL; Tmax [13]: 90 min; bioavailability [14]: 61%; Cmax [15]: 600 ng/mL; Cmax [16]: 314 ng/mL; concentration at 8 h [17]: 18.3 ng/mL; AUC [18]: 5940 ng·h/mL; AUClast [19]: 3620 ng·h/mL
O=C(NC1CCN(C2CCCCC2)CC1)c1cc(-c2ccc(F)cc2F)on1			solubility [3]: 15 µg/mL (≈ 38.5 µM); solubility [4]: 144 µg/mL (≈ 370 µM); solubility [5]: 196 µg/mL (≈ 503 µM)
CCCN1CC[C@H](NC(=O)c2cc(-c3ccc(F)cc3F)on2)[C@@H](C(=O)NC2(c3ncccn3)CC2)C1	2.5	7.6	
CCN1CC[C@H](NC(=O)c2cc(-c3ccc(F)cc3F)on2)[C@@H](C(=O)NC2(c3ncccn3)CC2)C1	1.8	7.6	
CC(C)N1CC[C@H](NC(=O)c2cc(-c3ccc(F)cc3F)on2)[C@@H](C(=O)NC2(c3ncccn3)CC2)C1	1.8	8	
CN1CC[C@H](NC(=O)c2cc(-c3ccc(F)cc3F)on2)[C@@H](C(=O)NC2(c3ncccn3)CC2)C1	1.7	7.3	
O=C(N[C@H]1CCN(C2CCCCC2)C[C@@H]1C(=O)NC1(c2ccccn2)CC1)c1cc(-c2ccc(F)cc2F)on1	> 3.8		
C[C@@H](NC(=O)[C@H]1CN(C2CCCCC2)CC[C@@H]1NC(=O)c1cc(-c2ccc(F)cc2F)on1)c1ccccn1	3.9		solubility [3]: 4 µg/mL (≈ 7.44 µM); solubility [4]: 38 µg/mL (≈ 70.7 µM); solubility [5]: > 910 µg/mL
COCCN1CC[C@H](NC(=O)c2cc(-c3ccc(F)cc3F)on2)[C@@H](C(=O)NC2(c3ncccn3)CC2)C1	1.9	6.7	
O=C(N[C@H]1CCN(C2CCC2)C[C@@H]1C(=O)NC1(c2ncccn2)CC1)c1cc(-c2ccc(F)cc2F)on1	2.9	7.4	
O=C(N[C@H]1CCN(C2CC(F)(F)C2)C[C@@H]1C(=O)NC1(c2ncccn2)CC1)c1cc(-c2ccc(F)cc2F)on1	2.9	5.2	
O=C(N[C@H]1CCN(C2CCCCC2)C[C@@H]1C(=O)NCc1ccccc1)c1cc(-c2ccc(F)cc2F)on1	> 4.1		
CC(C)(NC(=O)[C@H]1CN(C2CCCCC2)CC[C@@H]1NC(=O)c1cc(-c2ccc(F)cc2F)on1)c1ccccn1	3.8		
O=C(N[C@H]1CCN(CCCF)C[C@@H]1C(=O)NC1(c2ncccn2)CC1)c1cc(-c2ccc(F)cc2F)on1	2.2	6.8	
O=C(N[C@H]1CCN(CC2CC2)C[C@@H]1C(=O)NC1(c2ncccn2)CC1)c1cc(-c2ccc(F)cc2F)on1	2.5	7.7	Cmax [20]: 4280 ng/mL; concentration at 24 h [21]: 14 ng/mL; Tmax [22]: 30 min; Drug uptake [23]: Dose-dependent effect; solubility [3]: 374 µg/mL (≈ 716 µM); concentration at 24 h [24]: < 1.52 ng/mL; Cmax [25]: 6 ng/mL; solubility [4]: 513 µg/mL (≈ 982 µM); solubility [5]: > 880 µg/mL
O=C(N[C@H]1CCN(CC2CCC2)C[C@@H]1C(=O)NC1(c2ncccn2)CC1)c1cc(-c2ccc(F)cc2F)on1	3.1	7.7	
O=C(N[C@H]1CCN(C2CC2)C[C@@H]1C(=O)NC1(c2ncccn2)CC1)c1cc(-c2ccc(F)cc2F)on1	2.4	6.1	
